Data as given in ChEMBL document CHEMBL4321835, “Could Dissecting the Molecular Framework of β-Lactam Integrin Ligands Enhance Selectivity?” (J Med Chem, 2019).
pEC50, pIC50: −log10 of the molar value. The source made the active and inactive calls. No cut-off for these calls is given here.

Key:
Integrin alpha-V/beta-3 [1] = biological target: T1, Integrin alpha-V/beta-3 (Homo sapiens, UniProt P05106+P06756); test: Agonist activity at alphaVbeta3 integrin receptor in human SK-MEL-24 cells assessed as increase in fibronectin-induced cell adhesion pre-incubated for 30 mins; type: cell-based
Outline: (§1)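 Integrin-mediated adhesion. αvβ3: SK-MEL-24 cells adhering to FN. α5β1: K562 cells adhering to FN. α4β1: Jurkat E6.1 cells adhering to VCAM-1. Values are mean ± SD, n=3.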

Integrin alpha-5/beta-1 [2] = biological target: T2, Integrin alpha-5/beta-1 (Homo sapiens, UniProt P05556+P08648); test: Agonist activity at alpha5beta1 integrin receptor in human K562 cells assessed as increase in fibronectin-induced cell adhesion pre-incubated for 30 mins; type: cell-based; outline: as §1
Integrin alpha-4/beta-1 [3] = biological target: T3, Integrin alpha-4/beta-1 (Homo sapiens, UniProt P05556+P13612); test: Agonist activity at alpha4beta1 integrin receptor in human Jurkat E6.1 cells assessed as increase in VCAM1-induced cell adhesion pre-incubated for 30 mins; type: cell-based; outline: as §1
Integrin alpha-4/beta-1 [4] = biological target: T3, Integrin alpha-4/beta-1; test: Binding affinity to alpha4beta1 integrin receptor (unknown origin) incubated for 1 hr by scintillation proximity binding assay; type: protein-complex assay
Outline: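 Scintillation proximity binding assay for α4β1, giving IC50. Mean ± SEM, n=3.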

Integrin alpha-V/beta-3 [5] = biological target: T1, Integrin alpha-V/beta-3; test: Binding affinity to alphaVbeta3 integrin receptor (unknown origin) incubated fro 30 mins by competitive solid-phase binding assay; type: protein-complex assay
Outline: (§2)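 Competitive solid-phase binding assay using FN for αvβ3 and α5β1, giving IC50. Mean ± SEM, n=3.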

Integrin alpha-5/beta-1 [6] = biological target: T2, Integrin alpha-5/beta-1; test: Binding affinity to alpha5beta1 integrin receptor (unknown origin) incubated fro 30 mins by competitive solid-phase binding assay; type: protein-complex assay; outline: as §2
Integrin alpha-4/beta-1 [7] = biological target: T3, Integrin alpha-4/beta-1; test: Agonist activity at alpha4beta1 integrin receptor in human Jurkat E6.1 cells assessed as increase in VCAM1-induced cell adhesion at 10 ug/ml pre-incubated for 30 mins in presence of 10 ug/ml neutralizing antibody to alpha4 integrin subunit; type: cell-based
Integrin alpha-4/beta-1 [8] = biological target: T3, Integrin alpha-4/beta-1; test: Agonist activity at alpha4beta1 integrin receptor in human Jurkat E6.1 cells assessed as induction of ERK1/2 phosphorylation incubated for 1 hr by Western blot analysis; type: cell-based
Outline: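 Jurkat cells (α4β1) were treated across a concentration range with VCAM-1 as positive control. ERK1/2 phosphorylation was quantified by band densitometry against vehicle. Mean ± SEM, n=5; Newman-Keuls test after ANOVA.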

Integrin alpha-5/beta-1 [9] = biological target: T2, Integrin alpha-5/beta-1; test: Activity at alpha5beta1 integrin receptor in human K562 cells assessed as effect on fibronectin-induced cell adhesion pre-incubated for 30 mins; type: cell-based; outline: as §1
Integrin alpha-V/beta-3 [10] = biological target: T1, Integrin alpha-V/beta-3; test: Agonist activity at alphaVbeta3 integrin receptor in human Saos-2 cells assessed as increase in fibronectin-induced cell adhesion pre-incubated for 30 mins; type: cell-based
Integrin alpha-V/beta-3 [11] = biological target: T1, Integrin alpha-V/beta-3; test: Agonist activity at alphaVbeta3 integrin receptor in human SK-MEL-24 cells assessed as increase in cell adhesion to wells coated with compound by passive absorption in absence of fibronectin; type: cell-based
Outline: (§3)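 Compounds were coated onto wells by passive absorption, with no FN present. Adhesion of SK-MEL-24 or Saos-2 cells was compared with BSA-coated wells. Mean ± SEM from three independent experiments run in quadruplicate; Newman-Keuls test after ANOVA.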

Integrin alpha-V/beta-3 [12] = biological target: T1, Integrin alpha-V/beta-3; test: Agonist activity at alphaVbeta3 integrin receptor in human Saos-2 cells assessed as increase in cell adhesion to wells coated with compound by passive absorption in absence of fibronectin; type: cell-based; outline: as §3
Integrin alpha-V/beta-3 [13] = biological target: T1, Integrin alpha-V/beta-3; test: Agonist activity at alphaVbeta3 integrin receptor in human SK-MEL-24 cells assessed as increase in fibronectin-induced cell adhesion at 10 ug/ml added 10 mins after pre-incubation with neutralizing antibody to integrin alphaV-subunit; type: cell-based
Outline: (§4)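 Neutralizing antibody against the αv subunit was added to SK-MEL-24 or Saos-2 cells 10 min before the compounds (10 μg/mL). Adhesion was then measured.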

Integrin alpha-V/beta-3 [14] = biological target: T1, Integrin alpha-V/beta-3; test: Agonist activity at alphaVbeta3 integrin receptor in human Saos-2 cells assessed as increase in fibronectin-induced cell adhesion at 10 ug/ml added 10 mins after pre-incubation with neutralizing antibody to integrin alphaV-subunit; type: cell-based; outline: as §4
Integrin alpha-V/beta-3 [15] = biological target: T1, Integrin alpha-V/beta-3; test: Agonist activity at alphaVbeta3 integrin receptor (unknown origin) expressed in HEK293 cells assessed as induction of ERK1/2 phosphorylation at 1 nM to 100 nM incubated for 1 hr by Western blot analysis; type: cell-based
Outline: (§5)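 HEK293 cells were transfected with plasmids coding αv and β3 subunits; untransfected HEK293 served as negative control and FN as positive control. ERK1/2 phosphorylation was quantified by band densitometry against vehicle. Mean ± SEM, n=5; Newman-Keuls test after ANOVA.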

[16] = biological target: Mitogen-activated protein kinase; ERK1/ERK2 (Homo sapiens) (UniProt P27361+P28482); test: Activation of ERK1/2 phosphorylation in HEK293 cells at 1 nM to 100 nM incubated for 1 hr by Western blot analysis; type: cell-based; outline: as §5
Integrin alpha-V/beta-3 [17] = biological target: T1, Integrin alpha-V/beta-3; test: Activity at alphaVbeta3 integrin receptor in human SK-MEL-24 cells assessed as effect on fibronectin-induced cell adhesion pre-incubated for 30 mins; type: cell-based; outline: as §1
Integrin alpha-5/beta-1 [18] = biological target: T2, Integrin alpha-5/beta-1; test: Antagonist activity at alpha5beta1 integrin receptor in human K562 cells assessed as reduction in fibronectin-induced cell adhesion pre-incubated for 30 mins; type: cell-based; outline: as §1
Integrin alpha-4/beta-1 [19] = biological target: T3, Integrin alpha-4/beta-1; test: Activity at alpha4beta1 integrin receptor in human Jurkat E6.1 cells assessed as effect on VCAM1-induced cell adhesion pre-incubated for 30 mins; type: cell-based; outline: as §1
Integrin alpha-5/beta-1 [20] = biological target: T2, Integrin alpha-5/beta-1; test: Antagonist activity at alpha5beta1 integrin receptor in human K562 cells assessed as reduction in fibronection-induced ERK1/2 phosphorylation at 1 nM to 100 nM pre-incubated for 1 hr before fibronectin stimulation for 1 hr by Western blot analysis; type: cell-based
Outline: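 K562 cells (α5β1) were treated with compound and stimulated with FN. FN-induced ERK1/2 phosphorylation was quantified by band densitometry against vehicle and FN. Mean ± SEM, n=5; Newman-Keuls test after ANOVA.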

| Structure (SMILES) | pIC50 (Integrin alpha-4/beta-1 [4]) | pIC50 (Integrin alpha-V/beta-3 [5]) | pIC50 (Integrin alpha-5/beta-1 [6]) | Activity (Integrin alpha-5/beta-1 [9]) [µM] | Activity (Integrin alpha-V/beta-3 [17]) [µM] | pIC50 (Integrin alpha-5/beta-1 [18]) | Activity (Integrin alpha-4/beta-1 [19]) [µM] | also measured |
| --- | --- | --- | --- | --- | --- | --- | --- | --- |
| Cc1ccccc1NC(=O)N1CCC[C@H]1C(=O)O | 7.72 | < 6.00 | 6.87 | – | – | – | – | pEC50 (Integrin alpha-V/beta-3 [1]): 5.54; pEC50 (Integrin alpha-5/beta-1 [2]): 6.85; pEC50 (Integrin alpha-4/beta-1 [3]): 8.00; Activity (Integrin alpha-4/beta-1 [7]): inactive; Activity (Integrin alpha-4/beta-1 [8]): Dose-dependent effect |
| O=C(O)/C=C1/CC(=O)N1 | 6.53 | 7.54 | < 6.00 | > 5 | – | – | – | pEC50 (Integrin alpha-V/beta-3 [1]): 7.12; pEC50 (Integrin alpha-4/beta-1 [3]): 6.59; pEC50 (Integrin alpha-V/beta-3 [10]): 6.81; Activity (Integrin alpha-V/beta-3 [11]): Active; Activity (Integrin alpha-V/beta-3 [12]): Active; Activity (Integrin alpha-V/beta-3 [13]): inactive; Activity (Integrin alpha-V/beta-3 [14]): inactive; Activity (Integrin alpha-V/beta-3 [15]): Active; Activity [16]: inactive |
| Cc1ccccc1C(=O)N1C(=O)C[C@H]1C(=O)O | < 6.00 | < 6.00 | 7.23 | – | > 5 | 7.38 | > 5 | inhibition (Integrin alpha-5/beta-1 [20]): Active |
| Cc1ccccc1C(=O)N1C(=O)CC1CC(=O)O (stereo not given) | < 6.00 | < 6.00 | 6.39 | – | > 5 | 6.38 | > 5 | – |
| O=C(O)CNC(=O)CC1CC(=O)N1 (stereo not given) | – | – | – | – | > 5 | 5.95 | > 5 | – |
| NCc1ccc(NC(=O)N2C(=O)C[C@H]2C(=O)O)cc1 | – | – | – | – | > 5 | – | > 5 | – |
| O=C(O)CC1CC(=O)N1 (stereo not given) | – | – | – | – | – | – | > 5 | – |
| Cc1ccccc1NC(=O)NCCC(=O)O | < 6.00 | 8.02 | < 6.00 | > 5 | – | – | > 5 | pEC50 (Integrin alpha-V/beta-3 [1]): 7.52; pEC50 (Integrin alpha-V/beta-3 [10]): 6.01; Activity (Integrin alpha-V/beta-3 [11]): Active; Activity (Integrin alpha-V/beta-3 [12]): Active; Activity (Integrin alpha-V/beta-3 [13]): inactive; Activity (Integrin alpha-V/beta-3 [14]): inactive; Activity (Integrin alpha-V/beta-3 [15]): Active; Activity [16]: inactive |
| Cc1ccccc1NC(=O)NCC(=O)O | < 6.00 | 8.47 | < 6.00 | – | – | 5.45 | > 5 | pEC50 (Integrin alpha-V/beta-3 [1]): 7.07; pEC50 (Integrin alpha-V/beta-3 [10]): 6.52; Activity (Integrin alpha-V/beta-3 [11]): Active; Activity (Integrin alpha-V/beta-3 [12]): Active; Activity (Integrin alpha-V/beta-3 [13]): inactive; Activity (Integrin alpha-V/beta-3 [14]): inactive; Activity (Integrin alpha-V/beta-3 [15]): Active; Activity [16]: inactive |
| NCc1ccc(NC(=O)N2C(=O)C[C@@H]2C(=O)O)cc1 | – | – | – | > 5 | > 5 | – | > 5 | – |
| Cc1ccccc1NC(=O)N1C(=O)CC1CC(=O)O (stereo not given) | – | – | – | > 5 | > 5 | – | – | – |
| Cc1ccccc1NC(=O)N1C(=O)C[C@@H]1C(=O)NCCC(=O)O | < 6.00 | < 6.00 | 7.92 | – | > 5 | 7.01 | > 5 | – |
| Cc1ccccc1NC(=O)N1C(=O)CC1CC(=O)NCC(=O)O (stereo not given) | – | – | – | – | > 5 | – | > 5 | – |
| Cc1ccccc1NC(=O)N1CCC1=O | – | – | – | > 5 | > 5 | – | – | pEC50 (Integrin alpha-4/beta-1 [3]): 6.01 |
| Cc1ccccc1NC(=O)N1C(=O)C[C@@H]1C(=O)O | – | – | – | > 5 | > 5 | – | > 5 | – |
